Data published in ChEMBL document CHEMBL1151228, “Three cyclooctapeptides and one glycoside from Microtoena prainiana” (J Nat Prod, 2004).
Active and inactive are the calls of the source. The calls are words filed in the database; no cut-off is given here. Where a SMILES comes first, the peptide text is derived from it.

Assays:
[1] = test system: Human alphaherpesvirus 2; experiment: Antiviral activity against HSV2 333 infected in african green monkey Vero cells assessed as virus-induced cytopathic effect at 250 ug/ml; format: functional, organism-based
Outline: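 Vero cells infected with HSV-2 (strain 333); inhibition of viral replication read as cytopathic effect (CPE); compounds tested at 250 µg/mL; acyclovir as positive drug control.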

[2] = biological target: Angiotensin-converting enzyme (Homo sapiens) (UniProt P12821); experiment: Inhibition of ACE at 1 mg/ml
Outline: (§1)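 ACE extract (10 µg total protein) preincubated with sample for 30 min at 37 °C. HHL substrate then added for 15 min at 37 °C. NaOH and O-phthaldialdehyde added, stopped after 10 min with HCl. His-Leu fluorescence read at ex 405/em 535 nm. % inhibition = 100×(N−S)/(N−B) against negative and blank controls. Captopril positive control; at least three determinations.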

[3] = biological target: Angiotensin-converting enzyme (Homo sapiens) (UniProt P12821); experiment: Inhibition of ACE at 0.1 mg/ml; outline: as §1
[4] = Cytotoxicity against human N04 cells by SRB assay; format: functional, cell-based
Outline: (§2)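 Sulforhodamine B (SRB) cytotoxicity assay on human tumour lines: breast cancer Bre04, lung cancer Lu04 and neuroma N04.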

[5] = Cytotoxicity against human Bre04 cells by SRB assay; format: functional, cell-based; outline: as §2
[6] = Cytotoxicity against human Lu04 cells by SRB assay; format: functional, cell-based; outline: as §2

Angiotensin-converting enzyme (Homo sapiens), sequence (P12821 whole entry): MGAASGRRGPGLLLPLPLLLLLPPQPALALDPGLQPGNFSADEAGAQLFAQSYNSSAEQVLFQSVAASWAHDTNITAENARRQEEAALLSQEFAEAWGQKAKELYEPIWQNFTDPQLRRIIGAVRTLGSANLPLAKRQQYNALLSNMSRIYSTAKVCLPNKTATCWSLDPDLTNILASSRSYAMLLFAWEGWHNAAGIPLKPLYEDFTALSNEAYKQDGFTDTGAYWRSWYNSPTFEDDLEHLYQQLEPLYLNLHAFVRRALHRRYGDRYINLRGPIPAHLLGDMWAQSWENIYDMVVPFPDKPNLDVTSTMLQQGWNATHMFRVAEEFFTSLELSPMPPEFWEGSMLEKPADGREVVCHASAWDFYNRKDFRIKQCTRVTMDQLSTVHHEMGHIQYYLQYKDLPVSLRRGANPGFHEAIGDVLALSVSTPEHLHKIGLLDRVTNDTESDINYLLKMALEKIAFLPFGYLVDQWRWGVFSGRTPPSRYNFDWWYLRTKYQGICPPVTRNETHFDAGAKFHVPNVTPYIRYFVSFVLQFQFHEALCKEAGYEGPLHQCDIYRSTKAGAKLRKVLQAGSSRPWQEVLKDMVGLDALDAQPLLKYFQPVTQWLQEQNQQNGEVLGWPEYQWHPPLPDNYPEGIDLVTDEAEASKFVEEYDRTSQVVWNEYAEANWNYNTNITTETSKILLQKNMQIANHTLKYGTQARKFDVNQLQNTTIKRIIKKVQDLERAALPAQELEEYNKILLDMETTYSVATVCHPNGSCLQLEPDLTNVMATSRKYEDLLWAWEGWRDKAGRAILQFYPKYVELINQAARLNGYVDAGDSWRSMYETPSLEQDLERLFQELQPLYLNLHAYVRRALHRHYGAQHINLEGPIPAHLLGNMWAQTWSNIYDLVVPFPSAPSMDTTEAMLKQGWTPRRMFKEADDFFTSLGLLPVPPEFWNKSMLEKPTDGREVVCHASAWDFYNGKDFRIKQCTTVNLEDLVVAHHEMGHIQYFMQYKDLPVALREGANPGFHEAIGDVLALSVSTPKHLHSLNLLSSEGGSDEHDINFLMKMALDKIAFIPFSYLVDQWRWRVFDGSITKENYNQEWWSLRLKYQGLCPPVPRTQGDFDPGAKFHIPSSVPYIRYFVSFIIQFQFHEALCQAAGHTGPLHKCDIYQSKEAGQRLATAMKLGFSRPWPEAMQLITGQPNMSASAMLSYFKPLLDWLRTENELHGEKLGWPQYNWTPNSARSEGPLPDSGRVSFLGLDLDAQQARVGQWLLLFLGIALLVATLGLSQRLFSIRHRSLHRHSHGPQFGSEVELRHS

SMILES | Activity [1] | inhibition [2] [%] | inhibition [3] [%] | IC50 [4] [µg/mL] | IC50 [5] [µg/mL] | IC50 [6] [µg/mL]
CC[C@@H](C)[C@@H]1NC(=O)[C@@H]2CCCN2C(=O)[C@H](Cc2ccc(O)cc2)NC(=O)[C@H](CC(N)=O)NC(=O)[C@H](Cc2ccccc2)NC(=O)[C@@H]2CCCN2C(=O)[C@H](CC(C)C)NC(=O)[C@@H]2CCCN2C1=O | inactive |  |  |  |  | 
COc1cc(/C=C/C(=O)O[C@H]2[C@H](O[C@@H]3O[C@@H](C)[C@H](O)[C@@H](O)[C@H]3O)[C@H]3O[C@@H](c4ccc(O)c(O)c4)CO[C@@H]3O[C@@H]2CO)ccc1O | inactive | 99.8 | 67.5 |  |  | 
C[C@@H]1O[C@@H](O[C@@H]2[C@H]3O[C@@H](c4ccc(O)c(O)c4)CO[C@@H]3O[C@H](CO)[C@H]2OC(=O)/C=C/c2ccc(O)c(O)c2)[C@H](O)[C@H](O)[C@H]1O | inactive | 99.7 | 75.5 |  |  | 
C[C@@H]1O[C@@H](O[C@H]2[C@H](O)[C@@H](COC(=O)/C=C/c3ccc(O)c(O)c3)O[C@H]3OC[C@H](c4ccc(O)c(O)c4)O[C@@H]32)[C@H](O)[C@H](O)[C@H]1O | inactive | 99.3 | 71.4 |  |  | 
CC(C)[C@@H]1NC(=O)[C@@H]2CCCN2C(=O)[C@H](Cc2ccccc2)NC(=O)CNC(=O)[C@H](C)NC(=O)[C@H](C)NC(=O)[C@H](Cc2ccccc2)NC(=O)[C@H](Cc2ccccc2)NC1=O (cyclo(AAGFPVFF)) | inactive |  |  |  |  | 
CC(C)C[C@@H]1NC(=O)[C@H](C(C)C)NC(=O)[C@@H]2CCCN2C(=O)[C@H](Cc2ccccc2)NC(=O)[C@H](C)NC(=O)[C@H](C(C)C)NC(=O)[C@@H]2CCCN2C(=O)[C@H](Cc2ccc(O)cc2)NC1=O (cyclo(AFPVLYPV)) | inactive |  |  |  |  | 
CC(C)C[C@@H]1NC(=O)[C@H](Cc2ccc(O)cc2)NC(=O)[C@@H]2CCCN2C(=O)[C@H](C(C)C)NC(=O)[C@H](C)NC(=O)[C@H](Cc2ccccc2)NC(=O)[C@@H]2CCCN2C(=O)[C@H](C(C)C)NC1=O [MICROTOENIN A] (cyclo(AVPYLVPF)) |  |  |  | > 100 | > 100 | > 100
CC(C)[C@@H]1NC(=O)[C@H](Cc2ccccc2)NC(=O)[C@H](Cc2ccccc2)NC(=O)[C@H](C)NC(=O)[C@H](C)NC(=O)CNC(=O)[C@H](Cc2ccccc2)NC(=O)[C@@H]2CCCN2C1=O [MICROTOENIN B] (cyclo(AAFFVPFG)) |  |  |  | > 100 | > 100 | > 100
CC[C@H](C)[C@@H]1NC(=O)[C@@H]2CCCN2C(=O)[C@H](CC(C)C)NC(=O)[C@@H]2CCCN2C(=O)[C@H](Cc2ccccc2)NC(=O)[C@H](CC(N)=O)NC(=O)[C@H](Cc2ccc(O)cc2)NC(=O)[C@@H]2CCCN2C1=O [MICROTOENIN C] (cyclo(FPLPIPYN)) |  |  |  | > 100 | > 100 | > 100
